Test results: ChEMBL document CHEMBL3244358, “Conformational analogues of antihypertensive agents related to guanethidine” (J Med Chem, 1977)
Active and inactive are the calls of the source. The rule behind the calls is not given here.

Experiments:
Cavia porcellus [1] = organism: Cavia porcellus; assay: Antagonist activity at adrenergic receptor in guinea pig vas deferens assessed as inhibition of electrically-induced release of norepinephrine measured every 10 mins; type: tissue-based
Method in brief: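 Isolated guinea pig vas deferens in Krebs solution, stimulated transmurally for 15 s every 4 min at 25-35 shocks/s, 0.1 ms pulses, supramaximal 110-120 V. Salts were dissolved in distilled water, with a fresh preparation for each drug. Responses were read at 10-min intervals. ID50, the bath concentration giving 50% inhibition, came from dose-response curves of at least three concentrations, as free base.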

Cavia porcellus [2] = organism: Cavia porcellus; assay: Equipotent molar ratio, ratio of compound ID50 to guanethidine ID50 for adrenergic receptor in guinea pig vas deferens assessed as inhibition of electrically-induced release of norepinephrine
Cavia porcellus [3] = organism: Cavia porcellus; assay: Antagonist activity at adrenergic receptor in guinea pig vas deferens assessed as inhibition of electrically-induced release of norepinephrine at 1 x 10^-4 M measured every 10 mins; type: tissue-based

Row | SMILES | ID50 (Cavia porcellus [1]) | EPMR (Cavia porcellus [2]) | inhibition (Cavia porcellus [3])
1 | N=C(N)NCCc1cccc2ccccc12 | 1.2 ×10⁻⁵ M | 6 | –
2 | N=C(N)NCc1cccc2ccccc12 | 1.9 ×10⁻⁷ M | 0.095 | –
3 | N=C(N)NCC1Cc2ccccc21 (stereo unspecified) | 2.5 µM | 1.25 | –
4 | N=C(N)NC1Cc2ccccc2C1 | – | – | inactive
5 | N=C(N)NC/C=C\C1CCCCC1 | 9.8 ×10⁻⁸ M | 0.049 | –
6 | N=C(N)N[C@H]1C[C@H]1c1ccccc1 (relative stereo) | – | – | inactive
7 | N=C(N)NCCN1CCCCCCC1 | 2 µM | – | –
8 | N=C(N)NC/C=C/C1CCCCC1 | 7.7 ×10⁻⁷ M | 0.39 | –
9 | N=C(N)NC[C@H]1C[C@H]1c1ccccc1 (relative stereo) | 9.1 µM | 4.55 | –
10 | N=C(N)N[C@@H]1C[C@H]1c1ccccc1 | 5.05 µM | 2.52 | –
11 | COc1ccc2c(c1)CCC2NC(=N)N (stereo unspecified) | – | – | inactive
12 | N=C(N)NC[C@@H]1C[C@H]1c1ccccc1 | 7.3 µM | 3.65 | –
13 | N=C(N)NC1CCc2ccc([N+](=O)[O-])cc21 (stereo unspecified) | 2 ×10⁻⁵ M | 10 | –
14 | N=C(N)NC1CCc2ccccc21 (stereo unspecified) | 5.8 µM | 2.9 | –
15 | N=C(N)NCCc1ccc2ccccc2c1 | 5 µM | 2.5 | –
